A value given as a limit tells only on which side of the number the result lay.

The test system of data set [1] is Canis familiaris. The data set can be described thus: Total time in minutes elapsed from the initiation of the change until return to the pretest value of blood pressure in coronary sinus of anesthetized dog at intravenous dosage of 0.1 mg/kg. The data set is classed as functional, Canis lupus familiaris.
Data set [2] deals with Canis familiaris. Kind of data set: Total time in minutes elapsed from the initiation of the change until return to the pretest value of heart rate in coronary sinus of anesthetized dog at intravenous dosage of 0.01 mg/kg. The data set is classed as functional, Canis lupus familiaris.
Data set [3] can be described thus: Lethal dose in mice after intraperitoneal administration. The data set is classed as toxicity, organism-based. To be noted: mouse, in vivo, ip. The gist of the method: (§1)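 Male and female mice, three per dose group, were given the compound by the stated route in increments of 0.5 log doses. The LD50 was estimated as an approximate value.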
The test system of data set [4] is Canis familiaris. The data set can be described thus: Total time in minutes elapsed from the initiation of the change until return to the pretest value of oxygen partial pressure in coronary sinus of anesthetized dog at intravenous dosage of 0.01 mg/kg. The data set is classed as functional, Canis lupus familiaris.
A short description of data set [5]: Lethal dose in mice after peroral administration. The settings on record: mouse, in vivo, po. In kind it is toxicity, organism-based. The procedure, abridged:
as §1

For data set [6], the system named is Canis familiaris. Kind of data set: Tested for percent increase in coronary sinus partial pressure of oxygen (PO2) in open chest anesthetized dog at intravenous dosage of 0.01 mg/kg. In kind it is functional, Canis lupus familiaris.
The subject of data set [7] is Canis familiaris. The data set can be described thus: Tested for the percent increase in coronary sinus partial pressure of oxygen (PO2) in open chest anesthetized dog at intravenous dosage of 0.10 mg/kg. In kind it is functional, Canis lupus familiaris. To be noted: dose 0.1 mg/kg.
The subject of data set [8] is Canis familiaris. Kind of data set: Total time in minutes elapsed from the initiation of the change until return to the pretest value of oxygen partial pressure in coronary sinus of anesthetized dog at intravenous dosage of 0.1 mg/kg. In kind it is functional, Canis lupus familiaris.
In data set [9] the test system is Canis familiaris. Kind of data set: Total time in minutes elapsed from the initiation of the change until return to the pretest value of blood pressure in coronary sinus of anesthetized dog at intravenous dosage of 0.01 mg/kg. The data set is classed as functional, Canis lupus familiaris.
The subject of data set [10] is Canis familiaris. Kind of data set: Tested for the percent increase in aortic blood pressure (BP) in open chest anesthetized dog at intravenous dosage of 0.01 mg/kg. The data set is classed as functional, Canis lupus familiaris, Artery. The procedure, abridged:
(§2)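 Open-chest anesthetized dogs, compound given iv at the stated dose. Aortic blood pressure is reported as the change from the control (pre-dose) value. Other set-up follows the group's earlier cardiovascular protocol.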

For data set [11], the system named is Canis familiaris. The data set can be described thus: Tested for the percent increase in aortic blood pressure (BP) in open chest anesthetized dog at intravenous dosage of 0.10 mg/kg. The settings on record: dose 0.1 mg/kg. In kind it is functional, Canis lupus familiaris, Artery. The gist of the method: as §2
In data set [12] the test system is Canis familiaris. The data set can be described thus: Total time in minutes elapsed from the initiation of the change until return to the pretest value of heart rate in coronary sinus of anesthetized dog at intravenous dosage of 0.1 mg/kg. The data set is classed as functional, Canis lupus familiaris.
In data set [13] the test system is Canis familiaris. Kind of data set: tested for the percent increase in heart rate (HR) in open chest anesthetized dog at intravenous dosage of 0.10 mg/kg. In kind it is functional, Canis lupus familiaris. To be noted: dose 0.1 mg/kg.
Data set [14] concerns Canis familiaris. Kind of data set: Tested for percent increase in coronary sinus partial pressure of oxygen (PO2) in open chest anesthetized dog at intravenous dosage of 0.10 mg/kg. The data set is classed as functional, Canis lupus familiaris. To be noted: dose 0.1 mg/kg.
Data set [15] deals with Canis familiaris. Kind of data set: Total time in minutes elapsed from the initiation of the change until return to the pretest value of heart rate in coronary sinus of anesthetized dog at intravenous dosage of 0.001 mg/kg. In kind it is functional, Canis lupus familiaris.

With `CNC(=O)[C@H]1O[C@@H](n2cnc3c(N)ncnc32)[C@H](O)[C@@H]1O`, the Duration in data set [1] is given as 240 min; in data set [2], 240 min; in [4], 14 min; in [8], 240 min; in [9], 60 min. In addition, the LD50 in [3] came to 5 mg/kg; in data set [5], 20 mg/kg. Further, the values for the PO2 in [6] and in data set [7] were 105% and 215%, respectively.
In the case of `CONC(=O)[C@H]1O[C@@H](n2cnc3c(N)ncnc32)[C@H](O)[C@@H]1O`, the BP came to 9% in data set [10] and 39% in data set [11]. Also, the Duration in [1] is listed as 90 min; in data set [2], 60 min; in data set [12] it was 10 min; in [4] it was 60 min; in [8], 90 min; in [9], 41 min. Further, the median lethal dose (LD50) was determined as 20 mg/kg in data set [3] and 50 mg/kg in data set [5]. The compound further displayed an HR in [13] of 2%. Also, the values for the PO2 in [6] and in data set [7] were 157% and 143%, respectively.
On to `CCC(CC)NC(=O)[C@H]1OC(n2cnc3c(N)ncnc32)[C@H](O)[C@@H]1O` (some centres undefined), for which the PO2 in data set [14] came out at 28%. In addition, the Duration in data set [1], in data set [12] and in [8] was 110 min each time. Also, the BP in [11] is given as 9%. In addition, the LD50 is 50 mg/kg in [3] and over 300 mg/kg in data set [5]. This compound also displayed an HR in data set [13] of 11%.
In data set [14], `C=C(C)CNC(=O)[C@H]1OC(n2cnc3c(N)ncnc32)[C@H](O)[C@@H]1O` (some centres undefined) yielded a PO2 of 38%. For the same compound, the values for the Duration in data set [1], in data set [12] and in data set [8] were 15 min, 60 min and 60 min, respectively. The BP in data set [11] came to 1%. Besides, the figures for the LD50 in data set [3] and in [5] were 500 mg/kg and over 1000 mg/kg, respectively. In data set [13], this compound returned an HR of 19%.
With `Nc1ncnc2c1ncn2[C@@H]1O[C@H](C(=O)NC2CCCC2)[C@@H](O)[C@H]1O`, in data set [14], the PO2 is reported as 83%. Moreover, the Duration in [1], in data set [12] and in [8] was 120 min throughout. Moreover, in data set [11], the BP amounted to 12%. The LD50 in data set [3] and in data set [5] was 200 mg/kg throughout. In addition, the HR in [13] is recorded as 25%.
Regarding `Nc1c2ncn(C3O[C@H](C(=O)NC4CC4)[C@@H](O)[C@H]3O)c2nc[n+]1[O-]` (some centres undefined), the BP in data set [10] is recorded as 15%. Further, the Duration in data set [15] came out at 60 min; in data set [4], 75 min; in data set [9] it was 60 min. The compound further had a PO2 in data set [6] of 66%.
Regarding `CCCONC(=O)[C@H]1OC(n2cnc3c(N)ncnc32)[C@H](O)[C@@H]1O` (some centres undefined), the PO2 in data set [14] was determined as 52%. Also, the Duration in data set [1] was found to be 13 min; in data set [12], 3 min; in data set [8], 60 min. Besides, in [11], the BP came to 1%. The median lethal dose (LD50) was 200 mg/kg in [3] and over 1000 mg/kg in data set [5]. The compound also registered an HR in [13] of 6%.

(Values after ChEMBL document CHEMBL1121608, “Modification of the 5' position of purine nucleosides. 2. Synthesis and some cardiovascular properties of adenosine-5'-(N-substituted)carboxamides” (J Med Chem, 1980).)
